Data published in publication PMC7474130 (Journal of Pharmaceutical Analysis, 2020).
Where two headings read alike, the source gives them in different places.

Experiments:
[1] = assay type: in vivo, Male Sprague-Dawley (SD) rats; conditions: for Cmax / half-life: male, Sprague-Dawley, rat, po, 6.8 g/kg
Method in brief: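 Untreated male SD rats (220 ± 20 g; six) were housed at 25 ± 3 °C and 45 ± 5% humidity with free access to food and water. Plasma was analysed by UHPLC-Q-Orbitrap-MS (IS, 1/concentration2-weighted calibration), with non-compartmental analysis.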

[2] = assay type: in vivo, Male Sprague-Dawley (SD) rats; conditions: plasma; for AUC0-t / AUC0-∞: IM rats, oral ZSS aqueous extract 6.8 g/kg, mean ± SD, n = 6; for Cmax / Tmax / half-life: male, Sprague-Dawley, rat, po, 6.8 g/kg
Method in brief: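 Male SD rats (220 ± 20 g) made insomniac with PCPA 400 mg/kg i.p. daily for three days (suspended in 0.5% CMC-Na); six rats. Plasma (3500 × g, 10 min, 4 °C) was held at −80 °C. Analysis used UHPLC-Q-Orbitrap-MS with internal standards and non-compartmental parameters.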

[3] = Stability of analytes in rat plasma under different storage conditions; assay type: in vitro ADME
Method in brief: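 Blank rat plasma spiked at three QC concentrations, five replicates each. Plasma (100 μL) was precipitated with three volumes of acetonitrile plus IS, vortexed 5 min, centrifuged at 13,000 × g for 10 min at 4 °C, then dried under nitrogen. It was reconstituted in initial mobile phase and re-centrifuged. Extracts were held in the auto-sampler at 4 °C, then 3 μL injected. Quantitation used analyte/IS peak-area ratios on a 1/concentration2-weighted linear calibration.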

[4] = NC rats, oral ZSS aqueous extract 6.8 g/kg, plasma, mean ± SD, n = 6
[5] = extracted plasma QC samples, 4 °C for 12 h (auto-sampler), high QC level
[6] = extracted plasma QC samples, 4 °C for 12 h (auto-sampler), low QC level
[7] = extracted plasma QC samples, 4 °C for 12 h (auto-sampler), middle QC level
[8] = rat plasma, Frozen for 30 days (−80 °C), high QC level
[9] = rat plasma, Frozen for 30 days (−80 °C), low QC level
[10] = rat plasma, Frozen for 30 days (−80 °C), middle QC level
[11] = rat plasma, Three freeze-thaw cycles, high QC level
[12] = rat plasma, Three freeze-thaw cycles, low QC level
[13] = rat plasma, Three freeze-thaw cycles, middle QC level

AUC0-t [1, 4] [μg/L･h] | AUC0-∞ [1, 4] [μg/L･h] | Cmax ([1]; plasma) [ng/mL] | half-life ([1]; plasma) [min] | AUC0-t [2] [μg/L･h] | AUC0-∞ [2] [μg/L･h] | Cmax [2] [ng/mL] | Tmax [2] [min] | half-life [2] [min] | Stability, Accuracy (RE, %) [3, 5] [%] | Stability, Accuracy (RE, %) [3, 6] [%] | Stability, Accuracy (RE, %) [3, 7] [%] | Stability, Accuracy (RE, %) [3, 8] [%] | Stability, Accuracy (RE, %) [3, 9] [%] | Stability, Accuracy (RE, %) [3, 10] [%] | Stability, Accuracy (RE, %) [3, 11] [%] | Stability, Accuracy (RE, %) [3, 12] [%] | Stability, Accuracy (RE, %) [3, 13] [%] | Compound | other results
1.08 ± 0.30 | 1.13 ± 0.27 | 1.98 ± 0.82 | 27 ± 10.2 | 0.91 ± 0.26 | 0.93 ± 0.28 | 2.48 ± 0.98 | 13.8 ± 5.4 | 24.6 ± 16.8 | 7.71 | 14.88 | 3.35 | −1.99 | 14.76 | 9.58 | 8.75 | 11.85 | 9.48 | COc1cc2c(cc1O)C(Cc1ccc(O)cc1)NCC2 (stereo not drawn) [Coclaurine, coclaurine] | Tmax [1, 4]: 16.2 ± 5.4 min
54.56 ± 21.90 | 69.51 ± 28.52 | 40.6 ± 12.7 | 190 ± 118 | 45.13 ± 24.46 | 51.87 ± 23.75 | 35.1 ± 13.7 | 12 ± 4.2 | 161 ± 76.8 | 11.25 | −4.56 | −11.99 | 9.01 | −14.77 | 0.05 | 8.06 | −5.49 | 5.31 | COc1ccc2c(c1O)-c1c(O)c(OC)cc3c1[C@H](C2)[N+](C)(C)CC3 [Magnoflorine, magnoflorine] | –
– | – | – | – | – | – | – | – | – | – | – | – | – | – | – | – | – | – | COc1cc2oc(-c3ccc(O)cc3)cc(=O)c2c(O)c1[C@@H]1O[C@H](CO)[C@@H](O)[C@H](O)[C@H]1O [swertisin] | concentration in rat plasma ([1]; after oral administration of ZSS aqueous extract): too low for detection; content in bile and feces ([1]; after oral administration of ZSS aqueous extract, data not open): high content
